Experimental data pooled from the literature.
KIT D816H: Mast/stem cell growth factor receptor Kit (KIT, Homo sapiens, UniProt P10721, D816H)
KIT: Mast/stem cell growth factor receptor Kit (KIT, Homo sapiens, UniProt P10721)

N[C@@H]1CCN(c2nccc(-c3cnn4ncccc34)n2)C1 — remaining binding (Mast/stem cell growth factor receptor Kit, autoinhibited (KIT, Homo sapiens, UniProt P10721); binding; 1 µM): 80%
Cc1ccc(C(=O)NCc2ccsc2)cc1C#Cc1cn(C(C)C)c2ncnc(N)c12 — activity vs control (KIT D816H; enzyme activity; inhibitor; 1 µM): 11%
Nc1ncnc2occ(-c3ccc(NC(=O)Nc4cc(C(F)(F)F)ccc4F)cc3)c12 — remaining signal (Mast/stem cell growth factor receptor Kit (KIT, Homo sapiens, UniProt P10721, A829P); cell-free assay; inhibitor; 20 µM): 3.7%
CN(C)c1nccc(-c2cnn3ncccc23)n1 — remaining binding (KIT D816H; binding; 1 µM): 60%
CC1=C(C#N)C(c2ccc3c(c2)c(NC(=O)c2ccccc2C)nn3C)C(C#N)=C(C)N1 — remaining binding (Mast/stem cell growth factor receptor Kit (KIT, Homo sapiens, UniProt P10721, L576P); cell-free assay; competition with immobilised ligand; 1 µM): 100%
CC/C(=N\NC(=O)NCc1cccc(O)c1)c1ccc(O)c(C)c1O — inhibition (Mast/stem cell growth factor receptor Kit (KIT, Homo sapiens, UniProt P10721, V560G); enzyme activity; inhibitor; 0.1 µM): 0.1%
CCOCCn1cc(C(=O)Nc2ccc(-n3nc(-c4cccnc4)cc3C(F)(F)F)cn2)ccc1=O — remaining binding (KIT; cell-free assay; competition with immobilised ligand; 1 µM): 100%
C[C@H]1CCN(c2nccc(-c3cnn4ncccc34)n2)C1 — remaining binding (KIT; binding; 1 µM): 96%
Cc1cc(NC(=O)c2cccc3cc(-c4cccc5[nH]nc(N)c45)ccc23)ccc1F — activity vs control (Mast/stem cell growth factor receptor Kit (KIT, Homo sapiens, UniProt P10721, D816V); enzyme activity; inhibitor; 0.1 µM): 107%
CC(=O)N1CCC(c2ccc(C(=O)NC(=N)N)cc2C(F)(F)F)CC1 — remaining binding (Mast/stem cell growth factor receptor Kit (KIT, Homo sapiens, UniProt P10721, T670I/V559D); cell-free assay; competition with immobilised ligand; 1 µM): 100%
